The values that follow come from ChEMBL document CHEMBL4402549, “Benzothiazole-Based LRRK2 Inhibitors as Wnt Enhancers and Promoters of Oligodendrocytic Fate” (J Med Chem, 2020).

SMILES strings stand for the structures. The source made the active and inactive calls. The rule behind the calls is not given here.

For series [1], the target named is T1, Leucine-rich repeat serine/threonine-protein kinase 2 (Homo sapiens, UniProt Q5S007). Nature of the series: Inhibition of wild type human GST-tagged LRRK2 (970 to 2527 residues) expressed in baculovirus expression system assessed as reduction in ADP formation at 10 uM using LRRKtide as substrate measured after 1 hr in presence of ATP by Adapta assay relative to control. Put shortly:
(§1)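 Fluorescence immunoassay detecting ADP formed by the kinase reaction. Each compound screened at a single fixed concentration of 10 µM and reported as percent inhibition.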

Series [2] concerns the target T1, Leucine-rich repeat serine/threonine-protein kinase 2. Kind of series: Inhibition of wild type human GST-tagged LRRK2 (970 to 2527 residues) expressed in baculovirus expression system assessed as reduction in ADP formation using LRRKtide as substrate measured after 1 hr in presence of ATP by Adapta assay. Put shortly:
(§2)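 Fluorescence immunoassay detecting ADP formed in the kinase reaction. Dose-response run at ten concentrations per compound in two independent experiments. IC50 given ± standard deviation.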

Series [3] deals with Leucine-rich repeat serine/threonine-protein kinase 2 (Homo sapiens), Q5S007 [G2019S]. Nature of the series: Inhibition of human GST-tagged LRRK2 G2019S mutant (970 to 2527 residues) expressed in baculovirus expression system assessed as reduction in ADP formation at 10 uM using LRRKtide as substrate measured after 1 hr in presence of ATP by Adapta assay relative to control. The method, boiled down: as §1

For series [4], the target named is Leucine-rich repeat serine/threonine-protein kinase 2 (Homo sapiens, UniProt Q5S007, G2019S). Kind of series: Inhibition of human GST-tagged LRRK2 G2019S mutant (970 to 2527 residues) expressed in baculovirus expression system assessed as reduction in ADP formation using LRRKtide as substrate measured after 1 hr in presence of ATP by Adapta assay. The method, boiled down: as §2

The target of series [5] is T1, Leucine-rich repeat serine/threonine-protein kinase 2. Nature of the series: Inhibition of LRRK2 in human iPSC derived neuronal progenitor cells stably expressing TCF/LEF luciferase reporter gene assessed as modulation of Wnt/beta-catenin signaling pathway by measuring TCF/LEF dependent beta-catenin mediated transcriptional activity at 1 uM measured after 24 hrs in presence of Wnt3a by Steady-Glo luciferase assay relative to control. Put shortly:
(§3)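 TCF/LEF luciferase reporter assay in human cells stimulated with Wnt3a supplied as Wnt3a-expressing cell conditioned medium; compounds at fixed 1 or 10 µM. Reporter activity expressed as fold increase over DMSO vehicle.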

Series [6] has the same target. Nature of the series: Inhibition of LRRK2 in human iPSC derived neuronal progenitor cells stably expressing TCF/LEF luciferase reporter gene assessed as modulation of Wnt/beta-catenin signaling pathway by measuring TCF/LEF dependent beta-catenin mediated transcriptional activity at 10 uM measured after 24 hrs in presence of Wnt3a by Steady-Glo luciferase assay relative to control. Put shortly: as §3
Background: Reporter assays use an easily measured gene product as a stand-in for the process of interest.

For series [7] the target is unchanged. Kind of series: Inhibition of LRRK2 in human iPSC derived neuronal progenitor cells stably expressing TCF/LEF luciferase reporter gene assessed as modulation of Wnt/beta-catenin signaling pathway by measuring TCF/LEF dependent beta-catenin mediated transcriptional activity measured after 24 hrs in presence of Wnt3a by Steady-Glo luciferase assay relative to control. Put shortly:
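TCF/LEF luciferase reporter activity measured with Wnt3a supplied as conditioned medium from Wnt3a-expressing cells. Compounds screened at 1 and 10 µM. For dose curves, serial dilutions spanned 0.01–20.00 µM, with each concentration repeated eight times. Values are fold increase over DMSO vehicle (average ± SD for the curves).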

Series [8] is filed under the species Mus musculus. Nature of the series: Induction of neurogenesis in C57/BL6 mouse neural stem cells derived neurospheres isolated from adult ventricular-subventricular zone assessed as increase in neurosphere size at 1 to 5 uM measured after 4 days in presence of FGF or EGF by bright field microscopy analysis. The series is classed as functional. Put shortly: (§4)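 Primary neurospheres from adult mouse V-SVZ neural stem and progenitor cells, cultured 4 days with FGF and EGF and compound at 1 or 5 µM; DMSO vehicle control, PF06447475 as reference LRRK2 inhibitor. Proliferation read as total neurosphere area per bright-field field by ImageJ macro, expressed relative to DMSO (=100); 6 fields per triplicate, three independent experiments, mean ± SEM.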

The nature of series [9]: Induction of neurogenesis in C57/BL6 mouse neural stem cells derived neurospheres isolated from adult ventricular-subventricular zone assessed as increase in total area of neurosphere at 1 to 5 uM measured after 4 days in presence of FGF or EGF by bright field microscopy analysis relative to control. The series is classed as functional. Put shortly: as §4
Series [10] is filed under the species Mus musculus. Kind of series: Induction of neurogenesis in C57/BL6 mouse neuronal progenitor cells derived neurospheres isolated from adult ventricular-subventricular zone assessed as increase in neurosphere size at 1 to 5 uM measured after 4 days in presence of FGF or EGF by bright field microscopy analysis. The series is classed as functional. The method, boiled down:
as §4

Series [11] concerns the target T1, Leucine-rich repeat serine/threonine-protein kinase 2. Nature of the series: Inhibition of LRRK2 in human iPSC derived neuronal progenitor cells stably expressing TCF/LEF luciferase reporter gene assessed as increase in AXIN2 mRNA expression in absence of Wnt3a by TaqMan probe based RT-PCR analysis.
For series [12] the target is unchanged. Nature of the series: Inhibition of LRRK2 in human iPSC derived neuronal progenitor cells stably expressing TCF/LEF luciferase reporter gene assessed as increase in AXIN2 mRNA expression in presence of Wnt3a by TaqMan probe based RT-PCR analysis.
Series [13] deals with Leucine-rich repeat serine/threonine-protein kinase 2 (Mus musculus) (UniProt Q5S006). Nature of the series: Inhibition of LRRK2 in C57/BL6 mouse neural stem cells derived neurospheres isolated from adult ventricular-subventricular zone assessed as differentiation of neurospheres forming CNPase positive oligodendrocytes at 1 uM treated for 6 days and measured on day 7 by bisbenzimide staining based confocal microscopy. The method, boiled down:
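Dissociated adult V-SVZ neurosphere cells plated on poly-ornithine/fibronectin and cultured 6 days without mitogens with compound at 1 µM, PF-475 reference, DMSO control; fixed day 7. Immunostained for CNPase (oligodendrocytes), β3-tubulin, GFAP, bisbenzimide nuclei; confocal counts of positive cells as % of total; 4 fields per triplicate, two independent experiments, mean ± SEM.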

The target is the same in series [14]. Kind of series: Inhibition of LRRK2 in C57/BL6 mouse neural stem cells derived neurospheres isolated from adult ventricular-subventricular zone assessed as reduction in Rab10 phosphorylation at 10 uM using Rab10 as substrate measured after 7 days in presence of mitogens by Western blot analysis. Put shortly:
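Neurosphere cultures from adult mouse SVZ (2 male mice) grown 7 days with mitogens, treated with compound at 10 µM or DMSO. Cell pellets immunoblotted with monoclonal anti-phospho-Rab10 (T73); p-Rab10 quantified over three experiments, mean ± SEM.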

The target in series [15] is T1, Leucine-rich repeat serine/threonine-protein kinase 2. Nature of the series: Inhibition of wild-type human partial length LRRK2 (H970 to E2527 residues) expressed in mammalian expression system at 10 uM by Kinomescan method relative to control.
The target in series [16] is Leucine-rich repeat serine/threonine-protein kinase 2 (Mus musculus) (UniProt Q5S006). Nature of the series: Inhibition of LRRK2 in C57/BL6 mouse neural stem cells derived neurospheres isolated from adult ventricular-subventricular zone assessed as increase in neurosphere proliferation at 1 uM measured after 4 days presence of FGF or EGF by bright field microscopy analysis.

A short description of series [17]: Permeability of compound in PBS/EtOH buffer (7:3) at 100 ul and pH 7.4 after 2 hrs and 30 mins by UV plate reader based PAMPA-BBB assay. The series is classed as ADME. Conditions: read-out: permeability. The method, boiled down:
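PAMPA-BBB using porcine brain lipid membrane; in vitro permeability (Pe) determined alongside ten commercial drugs whose reported Pe values validated the assay; compounds classed CNS+ from Pe.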

T1 sequence (Q5S007 whole entry, the tested form may be a part): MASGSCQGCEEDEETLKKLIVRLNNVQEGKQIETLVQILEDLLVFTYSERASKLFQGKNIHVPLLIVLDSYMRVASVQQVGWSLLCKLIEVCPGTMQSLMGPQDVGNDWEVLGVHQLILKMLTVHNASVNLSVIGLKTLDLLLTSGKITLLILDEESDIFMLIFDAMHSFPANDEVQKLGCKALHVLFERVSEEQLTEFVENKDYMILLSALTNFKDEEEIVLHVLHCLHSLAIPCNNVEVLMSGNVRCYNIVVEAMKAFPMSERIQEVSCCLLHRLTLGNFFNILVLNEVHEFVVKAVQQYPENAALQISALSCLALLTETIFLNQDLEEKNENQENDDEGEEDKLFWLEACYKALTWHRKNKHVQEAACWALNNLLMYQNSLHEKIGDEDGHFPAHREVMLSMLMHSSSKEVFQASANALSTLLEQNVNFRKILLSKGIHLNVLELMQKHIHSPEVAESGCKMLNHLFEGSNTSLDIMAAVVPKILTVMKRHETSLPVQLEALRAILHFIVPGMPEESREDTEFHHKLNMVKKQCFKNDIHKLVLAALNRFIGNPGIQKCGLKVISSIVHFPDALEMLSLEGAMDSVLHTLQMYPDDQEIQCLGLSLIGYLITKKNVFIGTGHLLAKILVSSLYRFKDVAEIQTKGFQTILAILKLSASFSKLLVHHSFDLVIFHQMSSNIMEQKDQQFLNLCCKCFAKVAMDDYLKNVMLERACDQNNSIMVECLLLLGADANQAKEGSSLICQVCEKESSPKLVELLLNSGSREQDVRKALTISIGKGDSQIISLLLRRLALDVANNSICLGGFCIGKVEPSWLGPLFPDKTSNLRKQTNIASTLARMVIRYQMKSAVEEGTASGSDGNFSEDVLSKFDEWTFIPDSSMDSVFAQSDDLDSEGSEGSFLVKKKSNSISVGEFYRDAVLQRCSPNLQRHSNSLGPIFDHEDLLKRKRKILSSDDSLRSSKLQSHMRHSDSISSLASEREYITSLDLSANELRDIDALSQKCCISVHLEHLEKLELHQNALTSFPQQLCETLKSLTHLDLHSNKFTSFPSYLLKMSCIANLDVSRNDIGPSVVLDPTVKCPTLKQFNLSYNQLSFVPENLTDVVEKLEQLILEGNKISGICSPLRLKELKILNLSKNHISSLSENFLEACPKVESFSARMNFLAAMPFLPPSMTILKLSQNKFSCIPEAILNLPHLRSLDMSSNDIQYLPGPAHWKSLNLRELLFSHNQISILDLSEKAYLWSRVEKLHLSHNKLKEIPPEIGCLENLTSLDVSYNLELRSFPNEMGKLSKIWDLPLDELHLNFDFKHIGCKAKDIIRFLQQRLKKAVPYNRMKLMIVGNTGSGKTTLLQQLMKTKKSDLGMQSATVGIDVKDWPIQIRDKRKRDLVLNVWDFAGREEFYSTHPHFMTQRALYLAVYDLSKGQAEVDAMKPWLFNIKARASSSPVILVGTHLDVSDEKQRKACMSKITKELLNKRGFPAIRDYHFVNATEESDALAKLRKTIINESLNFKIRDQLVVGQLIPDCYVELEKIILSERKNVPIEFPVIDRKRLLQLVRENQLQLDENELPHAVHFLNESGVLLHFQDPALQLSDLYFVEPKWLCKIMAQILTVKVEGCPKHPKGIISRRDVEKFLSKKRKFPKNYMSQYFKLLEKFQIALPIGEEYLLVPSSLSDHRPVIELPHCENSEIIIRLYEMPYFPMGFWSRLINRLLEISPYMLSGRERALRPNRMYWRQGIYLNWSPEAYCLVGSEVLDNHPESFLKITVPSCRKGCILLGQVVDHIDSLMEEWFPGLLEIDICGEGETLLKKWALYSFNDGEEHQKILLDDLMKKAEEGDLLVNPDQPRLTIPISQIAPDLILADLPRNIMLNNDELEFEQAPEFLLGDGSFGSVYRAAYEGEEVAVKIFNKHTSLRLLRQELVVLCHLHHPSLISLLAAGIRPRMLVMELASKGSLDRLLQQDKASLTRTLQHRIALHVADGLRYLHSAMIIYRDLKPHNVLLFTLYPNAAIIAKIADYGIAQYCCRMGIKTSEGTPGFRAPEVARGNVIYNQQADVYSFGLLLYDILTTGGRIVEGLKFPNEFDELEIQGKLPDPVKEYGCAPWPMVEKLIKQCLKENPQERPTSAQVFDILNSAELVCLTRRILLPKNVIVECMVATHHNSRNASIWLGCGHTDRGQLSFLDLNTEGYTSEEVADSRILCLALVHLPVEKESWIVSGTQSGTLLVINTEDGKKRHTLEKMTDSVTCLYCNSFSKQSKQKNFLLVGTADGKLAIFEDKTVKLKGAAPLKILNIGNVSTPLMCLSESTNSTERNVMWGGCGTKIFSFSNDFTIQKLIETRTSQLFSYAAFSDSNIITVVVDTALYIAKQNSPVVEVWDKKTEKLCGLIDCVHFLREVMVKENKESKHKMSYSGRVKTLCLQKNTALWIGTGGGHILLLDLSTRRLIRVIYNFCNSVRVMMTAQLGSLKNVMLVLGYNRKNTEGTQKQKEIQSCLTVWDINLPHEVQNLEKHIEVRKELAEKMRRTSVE
Sequence of Leucine-rich repeat serine/threonine-protein kinase 2 (Mus musculus) (Q5S006 whole entry): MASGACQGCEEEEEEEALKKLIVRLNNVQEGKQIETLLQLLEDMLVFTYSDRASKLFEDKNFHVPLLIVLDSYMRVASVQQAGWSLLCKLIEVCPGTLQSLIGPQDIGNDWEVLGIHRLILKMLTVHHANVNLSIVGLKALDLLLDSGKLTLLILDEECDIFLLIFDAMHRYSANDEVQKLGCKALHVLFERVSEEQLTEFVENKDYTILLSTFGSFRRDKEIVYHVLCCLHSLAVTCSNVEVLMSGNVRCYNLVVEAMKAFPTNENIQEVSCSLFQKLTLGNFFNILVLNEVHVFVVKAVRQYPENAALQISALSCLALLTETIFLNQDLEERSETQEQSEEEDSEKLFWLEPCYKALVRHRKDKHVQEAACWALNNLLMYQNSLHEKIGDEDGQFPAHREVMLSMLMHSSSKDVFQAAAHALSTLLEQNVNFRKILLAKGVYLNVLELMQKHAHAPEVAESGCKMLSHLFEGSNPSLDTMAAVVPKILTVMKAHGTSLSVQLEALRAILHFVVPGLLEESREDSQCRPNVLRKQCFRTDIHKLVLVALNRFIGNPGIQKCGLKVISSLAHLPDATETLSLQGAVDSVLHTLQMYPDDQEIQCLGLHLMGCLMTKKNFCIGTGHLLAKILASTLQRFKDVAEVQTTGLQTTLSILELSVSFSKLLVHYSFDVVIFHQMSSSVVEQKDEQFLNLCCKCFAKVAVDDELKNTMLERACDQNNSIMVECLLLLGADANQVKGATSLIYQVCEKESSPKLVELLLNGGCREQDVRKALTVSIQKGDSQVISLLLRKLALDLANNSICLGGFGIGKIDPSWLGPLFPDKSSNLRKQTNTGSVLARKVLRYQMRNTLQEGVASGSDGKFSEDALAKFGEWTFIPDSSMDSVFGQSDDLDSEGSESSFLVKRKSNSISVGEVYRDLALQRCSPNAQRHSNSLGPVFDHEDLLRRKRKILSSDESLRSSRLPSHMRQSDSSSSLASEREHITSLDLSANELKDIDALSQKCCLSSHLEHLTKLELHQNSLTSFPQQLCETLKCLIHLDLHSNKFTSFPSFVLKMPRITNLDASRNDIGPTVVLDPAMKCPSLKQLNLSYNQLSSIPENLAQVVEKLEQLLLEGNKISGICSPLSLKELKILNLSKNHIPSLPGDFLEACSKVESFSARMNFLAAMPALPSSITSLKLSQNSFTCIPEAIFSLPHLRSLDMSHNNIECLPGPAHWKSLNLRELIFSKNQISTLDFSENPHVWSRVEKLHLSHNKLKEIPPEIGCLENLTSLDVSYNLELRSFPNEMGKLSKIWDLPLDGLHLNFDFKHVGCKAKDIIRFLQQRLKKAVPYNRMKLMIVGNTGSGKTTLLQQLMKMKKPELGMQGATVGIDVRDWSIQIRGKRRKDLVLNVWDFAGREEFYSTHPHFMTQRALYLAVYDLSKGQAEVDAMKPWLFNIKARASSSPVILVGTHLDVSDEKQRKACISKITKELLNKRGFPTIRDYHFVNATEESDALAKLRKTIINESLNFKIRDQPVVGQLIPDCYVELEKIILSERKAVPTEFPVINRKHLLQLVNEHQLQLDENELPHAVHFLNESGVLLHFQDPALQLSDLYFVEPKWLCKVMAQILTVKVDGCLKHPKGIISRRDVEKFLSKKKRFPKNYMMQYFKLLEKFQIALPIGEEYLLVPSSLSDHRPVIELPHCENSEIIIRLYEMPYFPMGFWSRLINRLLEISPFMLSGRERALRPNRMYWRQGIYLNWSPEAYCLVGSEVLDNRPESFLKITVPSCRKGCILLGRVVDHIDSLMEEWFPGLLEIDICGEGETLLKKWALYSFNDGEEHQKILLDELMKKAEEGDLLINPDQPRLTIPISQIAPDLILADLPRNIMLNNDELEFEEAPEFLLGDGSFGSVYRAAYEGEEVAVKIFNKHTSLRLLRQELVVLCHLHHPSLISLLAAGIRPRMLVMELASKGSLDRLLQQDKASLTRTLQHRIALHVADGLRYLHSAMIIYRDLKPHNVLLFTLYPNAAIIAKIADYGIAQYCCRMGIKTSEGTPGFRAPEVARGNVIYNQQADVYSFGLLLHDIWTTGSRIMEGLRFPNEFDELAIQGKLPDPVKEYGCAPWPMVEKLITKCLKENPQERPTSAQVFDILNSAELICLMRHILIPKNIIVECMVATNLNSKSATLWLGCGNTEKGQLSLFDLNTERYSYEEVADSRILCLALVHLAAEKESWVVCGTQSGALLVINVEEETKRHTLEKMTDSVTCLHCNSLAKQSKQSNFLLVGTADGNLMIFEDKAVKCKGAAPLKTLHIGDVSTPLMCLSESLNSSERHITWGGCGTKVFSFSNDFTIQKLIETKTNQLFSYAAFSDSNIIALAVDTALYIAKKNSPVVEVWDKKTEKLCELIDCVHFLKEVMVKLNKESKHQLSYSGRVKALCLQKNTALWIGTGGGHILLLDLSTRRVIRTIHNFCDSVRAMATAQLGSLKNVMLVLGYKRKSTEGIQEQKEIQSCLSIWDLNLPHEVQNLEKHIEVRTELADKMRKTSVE
Sequence of Leucine-rich repeat serine/threonine-protein kinase 2 (Homo sapiens, UniProt Q5S007, G2019S) (Q5S007 whole entry G2019S, the tested form may be a part): as the sequence (Q5S007 whole entry, the tested form may be a part) above, with G2019S counted along it
Sequence of Leucine-rich repeat serine/threonine-protein kinase 2 (Homo sapiens), Q5S007 [G2019S] (Q5S007 whole entry G2019S, the tested form may be a part): as the sequence (Q5S007 whole entry, the tested form may be a part) above, with G2019S counted along it

For `Cc1cccc2sc(NC(=O)c3ccc(N4CCOCC4)cc3)nc12`, in series [1], the inhibition was 18%.

With `O=C(Nc1nc2ccc(F)cc2s1)c1ccc(N2CCOCC2)cc1`, the results for the inhibition in series [1], in [3] and in series [7] were 66%, 55% and “Dose-dependent effect”, respectively. In addition, the IC50 in [2] was determined as 170 nM; in series [4] it was 180 nM. In addition, the fold change (FC) in series [5] is 1.58; in [6], 2; in series [9] it was 1.8 - 2.4. For the same compound, the outcome in the series listed under Mus musculus [8] and in the series listed under Mus musculus [10] was Active. Further, the inhibition entry in [11] is “inactive”. Moreover, the inhibition entry in [12] was “Active”.

`CCOc1ccc2nc(NC(=O)c3ccc(N4CCOCC4)cc3)sc2c1`: the inhibition in series [1] worked out at 80%; in [3], 85%. Besides, the IC50 in series [2] amounted to 300 nM.

On to `COc1ccc2nc(NC(=O)c3ccc(N4CCOCC4)cc3)sc2c1`, for which the inhibition in [1] is 73%; in [3], 93%. For the same compound, in series [4], the IC50 worked out at 440 nM.

Consider `Cc1cnc(-c2cnc(NCCNc3ccc(C#N)cn3)nc2-c2ccc(Cl)cc2Cl)[nH]1`, for which the inhibition entry in series [7] is “Dose-dependent effect”.

With `O=C(Nc1nc2ccccc2s1)c1ccc(N2CCOCC2)cc1`, the inhibition in series [1] was 75%; in [3], 85%; in [7], “Dose-dependent effect”; in [15] it was less than 35%. In addition, the IC50 in series [4] worked out at 370 nM. In addition, the fold change (FC) in [5] is 3.25; in [6], 2.2; in series [9] it was 1.8 - 2.4. For the same compound, the result in the series filed under Mus musculus [8] and in the series listed under Mus musculus [10] was Active. The inhibition entry in series [13], in [14], in [12] and in [16] was “Active” throughout. For the same compound, the inhibition result in [11] was “inactive”.

For `O=C(Nc1nc2ccc(Br)cc2s1)c1ccc(N2CCOCC2)cc1`, the inhibition is 75% in series [1], 70% in series [3] and “Dose-dependent effect” in series [7]. The IC50 in series [2] is 510 nM; in series [4], 260 nM. Also, the Papp at 2.5 h in series [17] came out at 4.2 ×10⁻⁶ cm/s. The fold change (FC) in [5] was 1.25; in series [6], 2; in series [9], 1.8 - 2.4. Besides, the result in the series filed under Mus musculus [8] and in the series listed under Mus musculus [10] was Active. Also, the inhibition entry in series [13], in [14], in series [12] and in series [16] was “Active” throughout. For the same compound, the inhibition result in series [11] is “inactive”.

For the compound `O=C(CCCC(=O)c1ccccc1)Nc1nc2ccc(F)cc2s1`, the inhibition in series [1] worked out at 11%.

In the case of `CCOC(=O)c1ccc2nc(NC(=O)c3ccc(N4CCOCC4)cc3)sc2c1`, the inhibition in series [1] worked out at 22%.

As to `Cc1ccc2nc(NC(=O)c3ccc(N4CCOCC4)cc3)sc2c1`, the inhibition in series [1] was determined as 61%; in series [3], 71%. The concentration for half-maximal inhibition (IC50) in series [2] came to 480 nM. For the same compound, the fold change (FC) in [5] came to 1.76; in [6], 1.79.

Consider `O=C(Nc1nc2ccc(Cl)cc2s1)c1ccc(N2CCOCC2)cc1`, for which the figures for the inhibition in series [1] and in [3] were 60% and 50%, respectively. Further, the IC50 in series [2] is 370 nM.

In the case of `O=C(Nc1nc2ccc(C(F)(F)F)cc2s1)c1ccc(N2CCOCC2)cc1`, the values for the inhibition in series [1] and in series [3] were 51% and 69%, respectively. Further, the IC50 is 2270 nM in series [2] and 280 nM in series [4].

Consider `O=C(Nc1nc2c(Cl)cccc2s1)c1ccc(N2CCOCC2)cc1`, for which the inhibition in [1] was found to be 32%.

Take `O=C(Nc1nc2ccc(F)cc2s1)c1ccccc1`: the inhibition in series [1] is 81%; in [3] it was 79%; in series [7], “Dose-dependent effect”. In addition, the IC50 in series [2] and in series [4] was 520 nM throughout. For the same compound, the Papp at 2.5 h in series [17] came to 15 ×10⁻⁶ cm/s. In addition, the fold change (FC) in series [5] was 1.43; in series [6], 2.29; in [9], 1.8 - 2.4. Moreover, the result in the series listed under Mus musculus [8] and in the series filed under Mus musculus [10] was Active. The inhibition entry in [11] is “inactive”. In addition, in [12], the inhibition entry was “Active”.

Turning to `COc1ccc2cc(C(=O)Nc3nc4ccc(F)cc4s3)ccc2c1`, the inhibition in series [1] was 16%.

In the case of `CC(C)c1ccc2nc(NC(=O)c3ccc(N4CCOCC4)cc3)sc2c1`, the inhibition came to 48% in [1] and 70% in series [3]. The IC50 in [2] came out at 3490 nM; in series [4], 1120 nM. Besides, the Papp at 2.5 h in series [17] turned out to be 4.3 ×10⁻⁶ cm/s. In addition, the fold change (FC) was found to be 1.19 in series [5] and 1.22 in [6].

As for `Cc1cc(-c2ccc3nc(Nc4ccccc4)nn3c2)cc(C)c1O`, the IC50 in [2] and in series [4] was 20 nM throughout.

In the case of `O=C(Nc1nc2ccc(F)cc2s1)c1ccc(Cl)cc1`, the figures for the inhibition in series [1] and in series [3] were 68% and 67%, respectively. In addition, the IC50 in series [2] was 4460 nM; in [4], 5640 nM.

On to `CCCOc1ccc2nc(NC(=O)c3ccc(N4CCOCC4)cc3)sc2c1`, for which the inhibition in series [1] amounted to 13%.

`CS(=O)(=O)c1ccc2nc(NC(=O)c3ccc(N4CCOCC4)cc3)sc2c1`: the inhibition in series [1] came out at 77%.

As for `N#Cc1cccc(-c2c[nH]c3ncnc(N4CCOCC4)c23)c1`, the result in the series listed under Mus musculus [8] and in the series filed under Mus musculus [10] was Active. In addition, the “fold change (FC)” value in series [9] is 1.8 - 2.4.

By inhibition is commonly meant the percentage by which the read-out fell short of the control. By IC50 is commonly meant the point on the concentration scale where inhibition reaches its midpoint.
